Data published in ChEMBL document CHEMBL4145582, “Cytotoxic and Antibacterial Eremophilane Sesquiterpenes from the Marine-Derived Fungus Cochliobolus lunatus SCSIO41401” (J Nat Prod, 2018).
In brackets after ≈: the same amount, converted by molar mass.

What was measured:
HepG2 = test: Cytotoxicity against human HepG2 cells after 6 days by MTT assay; format: functional, cell-based; details: HepG2, 144 h
Summary of the method: (§1)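 HepG-2 and SGC7901 cells; growth inhibition read by MTT method, with 5-fluorouracil as positive control.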

SGC-7901 = test: Cytotoxicity against human SGC7901 cells after 6 days by MTT assay; format: functional, cell-based; details: SGC-7901, 144 h; summary of the method: as §1
Escherichia coli = test: Antimicrobial activity against Escherichia coli ATCC 25922 after 24 hrs by serial dilution method; format: functional; details: ATCC 25922, 24 h
Summary of the method: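 Serial broth dilution in 96-well microtiter plates. Compounds and controls are dissolved in DMSO as stock. Bacteria are grown overnight at 37 °C, then diluted to 10^6 cfu/mL. E. coli and S. aureus are grown in Luria–Bertani broth. P. multocida and E. rhusiopathiae are grown in trypticase soy broth with 10% calf serum. Plates are incubated at 37 °C for 24 h and read at 630 nm.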

Row | SMILES | IC50 (HepG2) | IC50 (SGC-7901) | MIC (Escherichia coli)
1 | O=c1[nH]cc(F)c(=O)[nH]1 [FLUOROURACIL] | 12 µM | 12 µM | –
2 | CN[C@@H]1[C@H](O[C@H]2[C@H](O[C@H]3[C@H](O)[C@@H](O)[C@H](N=C(N)N)[C@@H](O)[C@@H]3N=C(N)N)O[C@@H](C)[C@]2(O)C=O)O[C@@H](CO)[C@H](O)[C@H]1O [STREPTOMYCIN] | – | – | 25 µg/mL (≈ 43 µM)
